The values below come from ChEMBL document CHEMBL3232894, “Discovery of AMG 925, a FLT3 and CDK4 dual kinase inhibitor with preferential affinity for the activated state of FLT3” (J Med Chem, 2014).

The subject of the first series is MOLM-13. Nature of the series: cells. Conditions: Homo sapiens.
`CNC(=O)c1cc(Oc2ccc(NC(=O)Nc3ccc(Cl)c(C(F)(F)F)c3)cc2)ccn1` [SORAFENIB] gave an IC50 of over 3000 nM.

For the next series, the target named is T1, Receptor-type tyrosine-protein kinase FLT3 (Homo sapiens, UniProt P36888).
T1 sequence (P36888 whole entry): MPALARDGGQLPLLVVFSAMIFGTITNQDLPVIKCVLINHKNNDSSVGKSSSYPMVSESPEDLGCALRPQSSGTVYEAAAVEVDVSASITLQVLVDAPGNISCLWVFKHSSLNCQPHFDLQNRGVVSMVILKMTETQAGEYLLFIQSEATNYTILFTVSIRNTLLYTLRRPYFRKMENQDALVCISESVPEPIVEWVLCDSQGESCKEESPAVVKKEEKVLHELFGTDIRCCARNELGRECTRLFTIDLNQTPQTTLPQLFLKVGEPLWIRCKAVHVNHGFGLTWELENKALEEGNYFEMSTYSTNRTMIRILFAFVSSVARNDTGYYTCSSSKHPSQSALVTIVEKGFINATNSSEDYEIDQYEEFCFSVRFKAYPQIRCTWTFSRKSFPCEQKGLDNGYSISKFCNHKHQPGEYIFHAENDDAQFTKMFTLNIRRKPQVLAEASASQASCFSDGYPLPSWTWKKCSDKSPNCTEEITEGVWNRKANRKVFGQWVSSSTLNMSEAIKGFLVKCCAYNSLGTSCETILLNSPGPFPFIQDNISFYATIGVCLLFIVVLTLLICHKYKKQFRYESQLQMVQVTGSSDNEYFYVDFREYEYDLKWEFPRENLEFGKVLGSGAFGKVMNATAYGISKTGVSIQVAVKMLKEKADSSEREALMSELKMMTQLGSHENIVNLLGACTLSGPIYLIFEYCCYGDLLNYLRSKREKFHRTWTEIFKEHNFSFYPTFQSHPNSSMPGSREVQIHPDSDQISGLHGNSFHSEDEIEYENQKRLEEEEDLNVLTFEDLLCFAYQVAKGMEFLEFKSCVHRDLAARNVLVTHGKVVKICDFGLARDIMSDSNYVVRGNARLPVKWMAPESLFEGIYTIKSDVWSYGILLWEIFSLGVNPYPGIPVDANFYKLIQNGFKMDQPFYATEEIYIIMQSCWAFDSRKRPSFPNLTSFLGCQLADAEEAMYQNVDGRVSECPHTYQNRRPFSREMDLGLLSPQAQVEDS
Nature of the series: Inhibition of GST-fused human FLT3 cytoplasmic domain (amino acids 564 to 993) using Ulight-JAK1 as substrate after 1 hr by TR-FRET assay.
Conditions: not given
Regarding `COc1nc(Nc2ncc3c4ccncc4n([C@H]4CC[C@H](C)CC4)c3n2)ccc1N1CCC(N(C)C)CC1`, the half-maximal inhibitory concentration (IC50) turned out to be 0.2 nM.

For the compound `CN(C)C1CCN(c2ccc(Nc3ncc4c5ccncc5n([C@H]5CC[C@H](C)CC5)c4n3)nc2F)CC1`, half-maximal inhibition (IC50) was put at 0.6 nM.

In another series the target is Cyclin-dependent kinase 1/cyclin B1 (Homo sapiens, UniProt P06493). Briefly: Inhibition of CDK1/cyclin B (unknown origin) using histone H1 as substrate after 60 mins by scintillation counting analysis in presence of [r-33P]ATP. Format: protein-complex assay.
Cyclin-dependent kinase 1/cyclin B1, sequence (P06493 whole entry): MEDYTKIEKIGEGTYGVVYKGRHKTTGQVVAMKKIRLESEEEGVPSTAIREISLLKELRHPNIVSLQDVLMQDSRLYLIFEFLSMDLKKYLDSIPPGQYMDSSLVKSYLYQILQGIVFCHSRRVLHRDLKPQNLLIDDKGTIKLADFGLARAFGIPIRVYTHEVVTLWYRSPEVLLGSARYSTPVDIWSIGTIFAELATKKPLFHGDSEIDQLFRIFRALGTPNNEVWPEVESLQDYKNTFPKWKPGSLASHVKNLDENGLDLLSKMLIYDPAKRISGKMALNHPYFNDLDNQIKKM
Cyclin-dependent kinase 1/cyclin B1, sequence (P14635 whole entry, further chain): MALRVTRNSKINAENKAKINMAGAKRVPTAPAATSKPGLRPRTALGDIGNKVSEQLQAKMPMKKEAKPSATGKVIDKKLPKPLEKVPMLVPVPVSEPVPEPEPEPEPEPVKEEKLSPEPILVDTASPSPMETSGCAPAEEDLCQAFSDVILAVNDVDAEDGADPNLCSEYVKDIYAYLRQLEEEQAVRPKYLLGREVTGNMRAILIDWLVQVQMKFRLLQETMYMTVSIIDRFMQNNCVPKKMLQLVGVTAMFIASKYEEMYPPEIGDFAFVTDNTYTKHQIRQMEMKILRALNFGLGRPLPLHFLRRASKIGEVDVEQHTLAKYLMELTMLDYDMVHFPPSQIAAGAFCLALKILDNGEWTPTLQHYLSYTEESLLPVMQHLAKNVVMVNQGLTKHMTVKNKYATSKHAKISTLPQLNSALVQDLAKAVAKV
Conditions: not given
Consider `COc1nc(Nc2ncc3c4ccncc4n([C@H]4CC[C@H](C)CC4)c3n2)ccc1N1CCC(N(C)C)CC1`, for which the concentration for half-maximal inhibition (IC50) is 790 nM.

Turning to `CN(C)C1CCN(c2ccc(Nc3ncc4c5ccncc5n([C@H]5CC[C@H](C)CC5)c4n3)nc2F)CC1`, the IC50 is 2680 nM.

Turning to `C[C@@H](O)CN(C)C1CCN(c2ccc(Nc3ncc4c5ccncc5n([C@H]5CC[C@H](C)CC5)c4n3)nn2)CC1`, the IC50 is 1540 nM.

Test system in the next series: not listed separately
Briefly: Clearance in iv dosed rat. Format: ADME, organism-based. Conditions: in vivo. The gist of the method:
(§1)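 Intravenous and oral (gavage, solution) PK in rat, dog and cynomolgus monkey. The rat vehicle for both routes was water/acetate/tween at pH 4, 96/3/1 (v/v/v). Dog and monkey iv doses used 40% PG aqueous solution at pH 2, and their oral doses used 20% captisol aqueous solution.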
The compound `COc1nc(Nc2ncc3c4ccncc4n([C@H]4CC[C@H](C)CC4)c3n2)ccc1N1CCC(N(C)C)CC1` gave a clearance of 9.17 mL/min/kg.

On to `CN(C)C1CCN(c2ccc(Nc3ncc4c5ccncc5n([C@H]5CC[C@H](C)CC5)c4n3)nc2F)CC1`, for which the clearance was 20 mL/min/kg.

Compound `C[C@@H](O)CN(C)C1CCN(c2ccc(Nc3ncc4c5ccncc5n([C@H]5CC[C@H](C)CC5)c4n3)nn2)CC1` gave a clearance of 10 mL/min/kg.

Test system in another series: not listed separately
Nature of the series: Antiproliferative activity against Rb-negative human MDA-MB-436 cells assessed as incorporation of [3H]thymidine into DNA after 72 hrs by beta-plate counting analysis. Format: functional.
Conditions: not given
On to `COc1nc(Nc2ncc3c4ccncc4n([C@H]4CC[C@H](C)CC4)c3n2)ccc1N1CCC(N(C)C)CC1`, for which the IC50 turned out to be 1120 nM.

As for `CN(C)C1CCN(c2ccc(Nc3ncc4c5ccncc5n([C@H]5CC[C@H](C)CC5)c4n3)nc2F)CC1`, the half-inhibitory concentration (IC50) was found to be 1470 nM.

With `C[C@@H](O)CN(C)C1CCN(c2ccc(Nc3ncc4c5ccncc5n([C@H]5CC[C@H](C)CC5)c4n3)nn2)CC1`, the IC50 is 910 nM.

The next series deals with Cyclin-dependent kinase 4/cyclin D1 (Homo sapiens, UniProt P11802). Nature of the series: Inhibition of CDK4/cyclin D1 (unknown origin) using Rb as substrate after 60 mins by scintillation counting analysis in presence of [r-33P]ATP. Format: protein-complex assay.
Cyclin-dependent kinase 4/cyclin D1, sequence (P11802 whole entry): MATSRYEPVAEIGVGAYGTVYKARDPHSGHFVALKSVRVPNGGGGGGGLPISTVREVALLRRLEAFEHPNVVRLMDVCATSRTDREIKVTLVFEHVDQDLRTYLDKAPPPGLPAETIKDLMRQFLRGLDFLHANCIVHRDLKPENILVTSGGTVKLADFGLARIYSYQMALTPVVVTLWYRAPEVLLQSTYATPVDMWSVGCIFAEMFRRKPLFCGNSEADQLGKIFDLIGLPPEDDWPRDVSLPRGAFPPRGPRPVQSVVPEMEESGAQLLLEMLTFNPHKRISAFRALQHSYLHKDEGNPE
Cyclin-dependent kinase 4/cyclin D1, sequence (P24385 whole entry, further chain): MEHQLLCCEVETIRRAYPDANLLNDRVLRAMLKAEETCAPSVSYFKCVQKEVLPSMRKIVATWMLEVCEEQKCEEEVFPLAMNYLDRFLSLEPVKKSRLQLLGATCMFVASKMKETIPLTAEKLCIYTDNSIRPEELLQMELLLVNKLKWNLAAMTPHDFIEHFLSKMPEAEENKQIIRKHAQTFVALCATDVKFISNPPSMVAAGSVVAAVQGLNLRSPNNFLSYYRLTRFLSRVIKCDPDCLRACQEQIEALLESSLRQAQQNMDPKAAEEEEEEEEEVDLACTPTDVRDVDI
Conditions: not given
In the case of `COc1nc(Nc2ncc3c4ccncc4n([C@H]4CC[C@H](C)CC4)c3n2)ccc1N1CCC(N(C)C)CC1`, the IC50 came out at 3 nM.

For the compound `CN(C)C1CCN(c2ccc(Nc3ncc4c5ccncc5n([C@H]5CC[C@H](C)CC5)c4n3)nc2F)CC1`, the half-inhibitory concentration (IC50) worked out at 1 nM.

For another series, the system named is U-937. Nature of the series: Induction of apoptosis in human U937 cells harboring wild type FLT3 at 1 uM after 48 hrs by Annexin V/Sytox Green staining based flow cytometry. Format: functional.
Conditions: not given
The gist of the method: (§2)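 MOLM13, sorafenib-resistant MOLM13 and U937 cells were each exposed to compound at 1 μM for 48 h. Cells were then stained with Annexin V/Sytox Green and analysed by flow cytometry. Readout is apoptotic cells as a percentage of all cells analysed.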
Compound `CNC(=O)c1cc(Oc2ccc(NC(=O)Nc3ccc(Cl)c(C(F)(F)F)c3)cc2)ccn1` [SORAFENIB] came in with an Activity of 8.76%.

Test system in another series: not listed separately
Nature of the series: Oral bioavailability in rat. Format: ADME, organism-based. Conditions: in vivo. The gist of the method: as §1
Consider `COc1nc(Nc2ncc3c4ccncc4n([C@H]4CC[C@H](C)CC4)c3n2)ccc1N1CCC(N(C)C)CC1`, for which the bioavailability came out at 62%.

In turn, `CN(C)C1CCN(c2ccc(Nc3ncc4c5ccncc5n([C@H]5CC[C@H](C)CC5)c4n3)nc2F)CC1` gave a bioavailability of 88%.

Compound `C[C@@H](O)CN(C)C1CCN(c2ccc(Nc3ncc4c5ccncc5n([C@H]5CC[C@H](C)CC5)c4n3)nn2)CC1` showed a bioavailability of 46%.

For another series, the system named is MOLM-13. Briefly: Antiproliferative activity against human MOLM13 cells harboring FLT3 ITD mutant assessed as incorporation of [3H]thymidine into DNA after 72 hrs by beta-plate counting analysis. Format: functional, cell-based.
Conditions: not given
Consider `CNC(=O)c1cc(Oc2ccc(NC(=O)Nc3ccc(Cl)c(C(F)(F)F)c3)cc2)ccn1` [SORAFENIB], for which the IC50 was 5 nM.

Turning to `COc1nc(Nc2ncc3c4ccncc4n([C@H]4CC[C@H](C)CC4)c3n2)ccc1N1CCC(N(C)C)CC1`, the 50% inhibitory concentration (IC50) turned out to be 2 nM.

As for `CN(C)C1CCN(c2ccc(Nc3ncc4c5ccncc5n([C@H]5CC[C@H](C)CC5)c4n3)nc2F)CC1`, the IC50 came out at 13 nM.

`C[C@@H](O)CN(C)C1CCN(c2ccc(Nc3ncc4c5ccncc5n([C@H]5CC[C@H](C)CC5)c4n3)nn2)CC1`: the half-inhibitory concentration (IC50) was 4 nM.

A further series deals with COLO 205. Briefly: Antiproliferative activity against Rb-positive human COLO205 cells assessed as incorporation of [14C]thymidine into DNA after 72 hrs by beta-plate counting analysis.
Conditions: not given
In the case of `CNC(=O)c1cc(Oc2ccc(NC(=O)Nc3ccc(Cl)c(C(F)(F)F)c3)cc2)ccn1` [SORAFENIB], the half-inhibitory concentration (IC50) is over 3000 nM.

As for `COc1nc(Nc2ncc3c4ccncc4n([C@H]4CC[C@H](C)CC4)c3n2)ccc1N1CCC(N(C)C)CC1`, the IC50 came out at 54 nM.

In the case of `CN(C)C1CCN(c2ccc(Nc3ncc4c5ccncc5n([C@H]5CC[C@H](C)CC5)c4n3)nc2F)CC1`, the IC50 turned out to be 16 nM.

As to `C[C@@H](O)CN(C)C1CCN(c2ccc(Nc3ncc4c5ccncc5n([C@H]5CC[C@H](C)CC5)c4n3)nn2)CC1`, the IC50 was found to be 9 nM.

The next series concerns U-937. Briefly: Antiproliferative activity against human U937 cells assessed as incorporation of [3H]thymidine into DNA after 72 hrs by beta-plate counting analysis.
Conditions: not given
Turning to `CNC(=O)c1cc(Oc2ccc(NC(=O)Nc3ccc(Cl)c(C(F)(F)F)c3)cc2)ccn1` [SORAFENIB], the IC50 was over 3000 nM.

The next series concerns MOLM-13. Nature of the series: Induction of apoptosis in human MOLM13 cells harboring FLT3 ITD mutant at 1 uM after 48 hrs by Annexin V/Sytox Green staining based flow cytometry. Format: functional.
Conditions: not given
The gist of the method:
as §2
The compound `CNC(=O)c1cc(Oc2ccc(NC(=O)Nc3ccc(Cl)c(C(F)(F)F)c3)cc2)ccn1` [SORAFENIB] had an Activity of 84.6%.

Test system in the next series: not listed separately
Briefly: AUC in rat at 2 mg/kg, po. Format: ADME, organism-based. Details: dose 2 mg/kg, route oral. Conditions: plasma.
In the case of `C[C@@H](O)CN(C)C1CCN(c2ccc(Nc3ncc4c5ccncc5n([C@H]5CC[C@H](C)CC5)c4n3)nn2)CC1`, the AUC is 3.24 µM·h.

The subject of the next series is MOLM-13. Nature of the series: Induction of apoptosis in sorafenib-resistant human MOLM13 cells harboring FLT3 ITD+D835Y mutant at 1 uM after 48 hrs by Annexin V/Sytox Green staining based flow cytometry. Format: functional.
Conditions: not given
The gist of the method:
as §2
(In general: Flow cytometry measures light scatter and fluorescence of single cells or particles in a stream.)
The compound `CNC(=O)c1cc(Oc2ccc(NC(=O)Nc3ccc(Cl)c(C(F)(F)F)c3)cc2)ccn1` [SORAFENIB] displayed an Activity of 5.16%.

The next series relates to Mus musculus. Briefly: Toxicity in po dosed CrTac:NCR-Foxn1nu (NCR) nude mouse xenografted with human MOLM13 cells at dose that causing 100% tumor growth inhibition administered qd for 8 days. Format: organism-based, MOLM-13. Particulars: in vivo, 192 h. The gist of the method:
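Body weight tracked throughout the 8-day once-daily oral study in NCR nude mice carrying MOLM13 xenografts. Doses were 25, 50, 75 and 150 mg/kg, with a vehicle control.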
(In general: Xenograft models place foreign cells or tissue in a host animal.)
With `COc1nc(Nc2ncc3c4ccncc4n([C@H]4CC[C@H](C)CC4)c3n2)ccc1N1CCC(N(C)C)CC1`, the Activity entry is listed as “Toxic”.

With `CN(C)C1CCN(c2ccc(Nc3ncc4c5ccncc5n([C@H]5CC[C@H](C)CC5)c4n3)nc2F)CC1`, the Activity entry is reported as “Toxic”.

Test system in another series: not listed separately
Briefly: Total Cmax in rat at 2 mg/kg, po. Format: ADME, organism-based. Details: dose 2 mg/kg, route oral. Particulars: in vivo.
On to `C[C@@H](O)CN(C)C1CCN(c2ccc(Nc3ncc4c5ccncc5n([C@H]5CC[C@H](C)CC5)c4n3)nn2)CC1`, for which the highest level (Cmax) was 280 nM.

In general, IC50 refers to the concentration that inhibits the measured activity by half. The term clearance denotes the volume of plasma or blood freed of the substance per unit of time. Low values mean a low capacity for elimination, high ones a high capacity for elimination. Usually bioavailability stands for dose-corrected exposure relative to a reference, in per cent. Broadly, the AUC is the area under the concentration-time curve, a measure of exposure. The Cmax is the highest concentration seen after dosing.
